# Assay results from ChEMBL document CHEMBL2434950 (Eur J Med Chem, 2013).
# Experiments:
# [1] = system: Trypanosoma cruzi; test: Antiparasitic activity against Trypanosoma cruzi amastigotes after 3 days by fluorescence assay; assay type: functional; conditions: 72 h, read-out: ED50 (the source's name)
# Summary of the method: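 Gamma-irradiated (2000 Rads) Vero cells, 3.4×10^4/well in RPMI with 10% FBS, were kept overnight at 35 °C, 7% CO2. […] Serial dilutions were added at 5 concentrations up to 20 or 25 µM, each in quadruplicate, with a benznidazole control. Fluorescence was read at day 3, and IC50 was derived by non-linear regression.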
# [2] = Cytotoxicity against african green monkey Vero cells by Alamar blue assay; assay type: cell-based; conditions: chlorocebus sabaeus, read-out: ED50 (the source's name)
# [3] = system: Toxoplasma gondii; test: Antiparasitic activity against Toxoplasma gondii tachyzoites by fluorescence assay; assay type: functional; conditions: read-out: ED50 (the source's name)
# Summary of the method: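 Red fluorescent protein-expressing tachyzoites were filtered (3 µm) and needle-passed, then seeded at 4×10^4/well onto confluent hTERT monolayers in DMEM-HG with 1% FBS, 2 mM glutamine and 1 mM pyruvate, at 37 °C. Drugs were serially diluted in the same medium. Plates were read daily from the bottom (ex 544/em 590 nm). EC50 came from the fit I = Imax·C/(EC50 + C), Imax 100%. Three experiments, each in triplicate.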
# [4] = system: Trypanosoma cruzi; test: Ratio of compound ED50 to WC-9 ED50 for Trypanosoma cruzi amastigotes after 3 days by fluorescence assay; assay type: functional
# [5] = system: Toxoplasma gondii; test: Antiparasitic activity against Toxoplasma gondii tachyzoites at 10 uM by fluorescence assay; assay type: functional
# [6] = Non-competitive inhibition of glycosomal Trypanosoma cruzi SQS
# [7] = system: Trypanosoma cruzi; test: Antiparasitic activity against Trypanosoma cruzi EP epimastigotes; assay type: functional
# [8] = Non-competitive inhibition of mitochondrial Trypanosoma cruzi SQS
EC50 [1],SMILES,CC50 [2],EC50 [3],other results
> 10 µM,O=[N+]([O-])c1cccc(Oc2ccc(OCCOC3CCCCO3)cc2)c1 (stereo not given),> 50 µM,3.28 µM,
5.2 µM,N#CSCCOc1ccc(Oc2cccc([N+](=O)[O-])c2)cc1,> 50 µM,2.03 µM,Ratio ED50 [4]: 1.04
6.1 µM,COc1ccc(Oc2ccc(OCCSC#N)cc2)cc1,> 100 µM,3.81 µM,
4.5 µM,COc1cccc(Oc2ccc(OCCSC#N)cc2)c1,> 50 µM,6.7 µM,
> 10 µM,c1cncc(Oc2ccc(OCCOC3CCCCO3)cc2)c1 (stereo not given),> 50 µM,,Activity [5]: 3.25%
7.4 µM,N#CSCCOc1ccc(Oc2cccnc2)cc1,> 50 µM,7.5 µM,
11.2 µM,N#CSCCOc1cccc(Oc2ccccc2)c1,> 50 µM,3.95 µM,
10.1 µM,COc1ccc(Oc2cccc(OCCSC#N)c2)cc1,> 50 µM,2.93 µM,
,O=C1C(O)=C([C@H]2CC[C@H](c3ccc(Cl)cc3)CC2)C(=O)c2ccccc21 [ATOVAQUONE],,0.032 µM,
1.75 µM,O=C(Cn1ccnc1[N+](=O)[O-])NCc1ccccc1 [BENZNIDAZOLE],,,

SMILES,EC50 [1],CC50 [2],EC50 [3],other results
N#CSCCOc1ccc(Oc2ccccc2)cc1,5 µM,> 50 µM,4.8 µM,IC50 [6]: 0.088 µM; Ki [6]: 0.088 µM; MIC [7]: 1 µM; IC50 [8]: 0.129 µM; Ki [8]: 0.129 µM
